Compounds with a hit are over-represented: about 3.1% of the library has one in this group of screens.
PAFAH1B3 inh = blocks human PAF acetylhydrolase 1B catalytic subunit 3 | Q15102 | recombinant PAFAH1B3, FP-rhodamine probe, fluorescence polarization | inhibition, % at 3.39 µM | 0.28% of 340,000 active;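 active means inhibition above the screen-wide average of all tested compounds plus 3 SD, cut at about 25% in these data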;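 further: 0% = enzyme with DMSO only and 100% = wells lacking PAFAH1B3 protein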
pPAFAH FP inh = pPAFAH (human) enzyme inhibition. Q13093. recombinant pPAFAH, FP-rhodamine probe fluorescence polarization. inhibition, % at 3.39 µM. 1.5% of 330,000 active;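 active means inhibition above the mean inhibition across the screen plus 3 SD, cut at about 25% in these data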;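 further: inhibitors block binding of the rhodamine activity-based probe so polarization drops; 0% = enzyme with DMSO and 100% = wells lacking pPAFAH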
Apaf1 inhib = blocks human Apaf-1 apoptosome activity; inhibition, % at 20 µM; reconstituted apoptosome caspase-3 activity, DEVD-Rh110 fluorescence; 0.71% of 330,000 active; active means inhibition of at least 40% at 20 µM;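 further: plate controls were DMSO wells for no effect and DEVD-CHO caspase inhibitor wells for full effect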
Target sequence (O14727 whole entry, looked up): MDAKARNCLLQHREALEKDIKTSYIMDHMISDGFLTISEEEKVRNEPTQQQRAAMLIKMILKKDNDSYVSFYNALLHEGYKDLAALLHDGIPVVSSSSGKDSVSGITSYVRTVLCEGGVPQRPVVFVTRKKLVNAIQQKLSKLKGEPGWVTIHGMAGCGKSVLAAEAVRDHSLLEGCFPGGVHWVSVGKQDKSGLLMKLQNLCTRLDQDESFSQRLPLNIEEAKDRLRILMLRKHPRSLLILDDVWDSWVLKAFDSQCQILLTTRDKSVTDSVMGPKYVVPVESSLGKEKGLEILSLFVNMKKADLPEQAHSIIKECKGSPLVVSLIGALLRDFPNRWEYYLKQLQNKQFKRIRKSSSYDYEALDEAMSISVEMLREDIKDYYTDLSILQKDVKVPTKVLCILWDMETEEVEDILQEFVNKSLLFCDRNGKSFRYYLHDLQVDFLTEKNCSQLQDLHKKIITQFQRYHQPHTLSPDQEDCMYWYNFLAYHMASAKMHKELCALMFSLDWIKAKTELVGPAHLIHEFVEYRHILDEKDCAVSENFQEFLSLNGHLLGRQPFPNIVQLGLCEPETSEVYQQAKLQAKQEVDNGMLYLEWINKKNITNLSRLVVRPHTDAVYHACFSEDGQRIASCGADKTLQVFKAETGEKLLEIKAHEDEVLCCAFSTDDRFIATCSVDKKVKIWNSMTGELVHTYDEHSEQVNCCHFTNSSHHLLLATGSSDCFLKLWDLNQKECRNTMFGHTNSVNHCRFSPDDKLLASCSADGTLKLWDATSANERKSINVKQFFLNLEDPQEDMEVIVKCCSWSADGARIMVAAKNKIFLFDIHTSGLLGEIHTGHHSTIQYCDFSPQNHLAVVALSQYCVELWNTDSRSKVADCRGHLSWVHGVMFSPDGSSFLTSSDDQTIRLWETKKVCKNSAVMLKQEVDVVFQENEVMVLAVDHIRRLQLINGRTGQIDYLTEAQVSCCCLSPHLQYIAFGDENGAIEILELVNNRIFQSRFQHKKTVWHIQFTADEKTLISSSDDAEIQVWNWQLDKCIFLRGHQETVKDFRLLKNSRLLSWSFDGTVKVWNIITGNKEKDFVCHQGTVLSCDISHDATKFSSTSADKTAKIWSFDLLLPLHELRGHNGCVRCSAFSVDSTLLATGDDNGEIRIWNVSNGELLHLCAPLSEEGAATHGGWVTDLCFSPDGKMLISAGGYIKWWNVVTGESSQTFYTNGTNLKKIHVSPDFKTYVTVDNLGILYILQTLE
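System – cell-free apoptosome with Apaf-1, procaspase-3 and caspase-9 · Buffer or medium – pH 7.5 Hepes buffer with CHAPS, BSA, DTT · Also added – cytochrome c with DEVD-Rh110 · Times – 30 min compound preincubation, 50 min activation, room temperature · Technique – Rh110 fluorescence intensity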
PAFAH1B2 inh = blocks human PAF acetylhydrolase 1b catalytic subunit 2; P68402; recombinant PAFAH1B2, FP-rhodamine activity probe, fluorescence polarization; inhibition, % at 3.39 µM; 1.2% of 340,000 active; AID 492953;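 active means inhibition above the mean of all tested compounds plus 3 SD, cut at about 24% in these data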;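 further: 0% = enzyme with DMSO and 100% = wells lacking PAFAH1B2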
PAFAH2 FP inh = PAFAH2 (human) inhibition. Q99487. recombinant PAFAH2, FP-rhodamine activity probe, fluorescence polarization. inhibition, % at 3.39 µM. 0.99% of 340,000 active. AID 492956;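 active means inhibition above the mean over all tested compounds plus 3 SD, cut at about 30% in these data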;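 further: inhibitors block probe labeling of enzyme so polarization drops; 0% = enzyme with DMSO and 100% = wells lacking PAFAH2 protein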
Starred values were filed as active, the others as inactive; · = no result shown.

SMILES	PAFAH1B3 inh	pPAFAH FP inh	Apaf1 inhib	PAFAH1B2 inh	PAFAH2 FP inh
CCN(CC)S(=O)(=O)c1ccc2c(c1)nc(CCC(=O)O)n2C	-2.3	2.9	-24.4	-5.2	-0.7
O=C1C(Nc2ccccc2)=C(NS(=O)(=O)c2ccccc2)C(=O)c2ccccc21	7.7	10.1	25.1	20.3	7.0
O=C(O)c1ccc(Cn2cnc3scc(-c4ccccc4)c3c2=O)cc1	15.5	2.7	6.3	26.3*	4.3
COc1cccc(CCNC(=O)c2cc(COc3c(F)cccc3F)on2)c1	-1.9	-3.2	9.2	7.3	7.3
CC(=O)NCCC(=O)Nc1cc(S(=O)(=O)N2CCOCC2)ccc1N1CCCC1	5.6	2.5	-5.1	5.5	2.3
Cc1ccc(/C=N/OC(=O)c2nn(C)cc2Cl)cc1	2.2	-0.2	-2.9	28.3*	13.4
COc1ccc(/C=C/C(=O)OCC(=O)NC2CCCC(C)C2C)c(OC)c1 (configuration not stated)	-1.1	29.4*	24.4	-1.6	76.1*
COc1[nH]c(/N=C/c2ccccc2)c(C#N)c1C#N	81.8*	6.1	8.3	80.8*	82.8*
Cc1cc(C)cc(NC(=O)C2C3C=CC4(O3)C2C(=O)N(CCCN(C)C)C4C(=O)NC2CCCC(C)C2C)c1 (configuration not stated)	3.7	6.1	7.5	4.4	0.0
CCc1ccccc1NC(=O)CNC(=O)c1ccc(-n2cncn2)c([N+](=O)[O-])c1	3.9	2.5	-2.8	4.7	1.8
C#CCOCCOCCOCCNc1nc(N2CCN(C(=O)[C@H](CC(N)=O)n3cc([C@@H](N)C(C)C)nn3)CC2)nc(N2CCN(C(=O)[C@H](CC(N)=O)n3cc([C@@H](N)C(C)C)nn3)CC2)n1	23.1	2.0	3.3	2.5	10.0
CC(C)(C)[C@@H]1COC(=O)[C@H](Cc2ccc(F)cc2)CC/C=C\C[C@@H](CC(=O)NCCO)C(=O)N1	-2.5	4.1	1.5	5.1	4.2
N/C(=N\OC(=O)CCCOc1ccccc1)c1ccccc1	-0.8	1.9	13.8	29.3*	-2.6
Cc1cc(=O)n2nc(N3CCCC(C(=O)NCc4cccc(Br)c4)C3)sc2n1 (configuration not stated)	8.8	4.5	-1.2	-0.2	-11.5
N#C/C(=C\c1ccc(O)c([N+](=O)[O-])c1)c1nc2ccccc2s1	31.1*	·	·	30.3*	44.4*
COc1ccc(-c2csc(NC(C)=O)n2)cc1OC	8.4	4.5	2.2	6.9	0.5
COc1ccc(O[C@H]2C=C[C@@H](c3ccccc3)O[C@@H]2COC(=O)CC/C(C)=N/OC[C@@H](O)COCc2ccco2)cc1	·	12.2	13.4	·	·
CCC(Oc1ccccc1)C(=O)Nc1nnc(S(=O)(=O)N2CCCCC2)s1 (configuration not stated)	6.7	2.3	5.6	1.9	12.2
Cc1cc(C)cc(N(CC(=O)Nc2ccc(C(F)(F)F)cc2)S(=O)(=O)c2c(C)[nH]c(=O)[nH]c2=O)c1	-1.2	28.2*	24.3	3.4	-0.4
O=c1[nH]cnc2c1c(-c1ccccc1)cn2-c1ccc(Br)cc1	-0.5	27.3*	12.0	-2.7	-0.7
O=CC1=C(c2ccccc2)Oc2ccccc2O1	3.9	9.9	9.6	2.2	-2.0
CCCCN1CC(=O)N2[C@@H]3c4cc(OC)ccc4OC[C@@H]3[C@H](C(=O)OCC)[C@]2(C)C1=O	4.3	·	·	2.7	-3.7
CC1C/C(=N\NC(=O)c2ccc(NS(=O)(=O)c3ccc(Br)cc3)cc2)CC(C)(C)C1 (configuration not stated)	-10.4	17.8	4.5	25.5*	13.7
CCOCC(=O)Nc1cccc(OC)c1	1.9	3.3	-21.7	3.6	-0.6
Cc1ccc(NC(=S)NC(=O)/C=C/c2ccco2)c(O)c1	4.7	30.4*	11.9	2.9	5.0
SMILES	PAFAH1B3 inh	pPAFAH FP inh	Apaf1 inhib	PAFAH1B2 inh	PAFAH2 FP inh
CC(=O)N1CCN(c2ccc(NC(=O)c3cc4ccccc4o3)cc2)CC1	1.4	26.0*	6.0	3.2	-4.0
COC(=O)CCCC1=CC2=CC(=O)C(C)(OC(=O)c3cnc4ccccc4n3)C(=O)C2=CO1 (configuration not stated)	·	31.6*	5.5	·	·
CC12CC3CC(C)(C1)CC(C(=O)NCc1cccnc1)(C3)C2	-3.2	3.3	-7.9	11.6	-7.2
Cc1cc(C(=O)COC(=O)/C=C/c2ccco2)c(C)n1C	6.8	0.3	5.7	-0.7	17.7
Cc1cc(/C=C2\SC(=S)NC2=O)c(C)n1C1CC1	8.8	31.7*	-3.4	3.0	11.9
O=C(CS(=O)(=O)c1cn(Cc2ccc(F)cc2)c2ccccc12)N1CCCCC1	9.5	3.2	15.4	21.5	12.5
CCOC(=O)CCNC(=O)N1CCCC(N2CCN(c3ccc(OC)cc3)CC2)C1 (configuration not stated)	5.8	5.7	2.4	5.4	2.6
CC1CCCN(c2nc3ccccc3nc2C(C#N)S(=O)(=O)c2cccs2)C1 (configuration not stated)	-4.4	6.0	-4.3	8.2	21.7
O=C(CCNS(=O)(=O)c1ccccc1)OCC(=O)c1ccc(Cl)cc1	1.5	25.6*	10.7	16.3	1.5
COC(=O)C1CSc2[nH]c(=O)sc2C1c1ccccc1 (configuration not stated)	3.1	2.5	-11.0	27.9*	10.7
O=C(Nc1nc(-c2cccs2)cs1)c1ccc([N+](=O)[O-])o1	16.1	4.8	7.0	12.2	25.0
CCN(CC)S(=O)(=O)c1ccc(O)c(C(=O)OCC(=O)NC2CCCC2)c1	6.8	6.9	2.1	6.0	18.6
CSc1nc2ccc(NS(=O)(=O)c3ccc4c(c3)OCCO4)cc2s1	4.3	30.4*	10.2	0.0	-1.2
O=C(/C=C/c1ccccc1)CC(O)(c1ccccc1)C(F)(F)F (configuration not stated)	-1.6	2.0	-21.3	54.8*	9.3
O=C1C2CCCCN2C(=O)N1CCCN1CCN(c2ccc(F)cc2)CC1 (configuration not stated)	6.8	4.6	0.1	5.2	0.0
CCCCNc1c(-c2ccc(OC)c(SC3CCCCC3)c2)nc2cnccn12	7.3	33.0*	36.1	8.3	-2.9
COc1cccc(N=C2NC(=O)/C(=C/c3cc([N+](=O)[O-])ccc3O)S2)c1	39.0*	24.5	15.2	27.3*	39.7*
Oc1ccc(C23CC4CC(CC(C4)C2)C3)cc1O	4.0	24.0	·	61.1*	7.7
O=C(O)CSc1cc(NS(=O)(=O)c2cccc([N+](=O)[O-])c2)c2ccccc2c1O	49.3*	·	·	27.6*	27.7
CCCn1c(SCC(=O)NC2CCCCC2)nnc1-c1ccco1	0.0	4.5	-4.7	4.9	-1.3
